Test results as given in article PMC8500343 (Pharmacology Research & Perspectives, 2021).
Values joined by “and” are separate entries in the source; they are usually repeats but may differ in a detail not shown here. Identical values can stand only once. Like-named read-outs stand apart in the source and are kept apart here.

Experiments:
[1] = Stability in plasma samples; assay type: in vitro ADME, human
Bioequivalence part = assay type: in vivo, human (healthy adult subjects); conditions: for t 1/2 / AUC(0-t) / AUC(0-inf): mean (SD); for AUC(0-t): AUC0–last; for AUC(0-inf): AUC0–∞; for Geometric means ratio, AUC0–last / Geometric means ratio, AUC0–∞ / Geometric means ratio, C max: Group 1, FDC vs. free combination, Treatment A/B, fasted; for CVw (intrasubject coefficient of variation), AUC0–last / CVw (intrasubject coefficient of variation), AUC0–∞ / CVw (intrasubject coefficient of variation), C max: Group 1, Treatment A/B
How it was run: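 Single-centre, open-label, randomized two-period crossover in healthy adult men and women. Single oral doses were given after an overnight fast of at least 10 h: fixed-dose tablet (10/40 mg) versus 10 mg macitentan plus 40 mg Canadian-sourced tadalafil tablets. Plasma was sampled predose to 216 h and assayed by LC-MS/MS. Noncompartmental PK gave GMR 90% CIs against 80.00–125.00 limits and intrasubject CV.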

Food effect part = assay type: in vivo, human (healthy adult subjects); conditions: for Geometric means ratio, AUC0–last / Geometric means ratio, AUC0–∞ / Geometric means ratio, C max: Treatment C/D; for t 1/2 / AUC(0-t) / AUC(0-inf) / mean C max higher under fed (test) compared with fasted (reference) conditions: Group 2, FDC; for CVw (intrasubject coefficient of variation), AUC0–last / CVw (intrasubject coefficient of variation), AUC0–∞ / CVw (intrasubject coefficient of variation), C max: Group 2, Treatment C/D; for AUC(0-t): AUC0–last; for AUC(0-inf): AUC0–∞; for mean C max higher under fed (test) compared with fasted (reference) conditions: arithmetic means
How it was run: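 Healthy adults in a randomized two-way crossover, sequence C-D or D-C. Single oral fixed-dose tablet (10/40 mg) was given fed or fasted; both arms fasted overnight for at least 10 h. Fed dosing followed a high-fat, high-calorie breakfast per FDA guidance, eaten within 30 min. Plasma was sampled predose to 216 h and assayed by LC-MS/MS. Noncompartmental PK gave GMR 90% CIs against 80.00–125.00 limits.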

[2] = no reference given; cited from earlier work
[3] = cited from earlier work
[4] = Group 1, FDC, fasted (Treatment A)
[5] = Group 1, free combination, fasted (Treatment B)
[6] = both, human, plasma, oral, Group 1, FDC, fasted (Treatment A)
[7] = both, human, plasma, oral, Group 1, free combination, fasted (Treatment B)
[8] = fasted (Treatment D), mean (SD)
[9] = both, human, plasma, oral, fed (Treatment C), mean (SD)
[10] = both, human, plasma, oral, fasted (Treatment D), mean (SD)
[11] = in the presence of macitentan and metabolite

SMILES	stability in plasma samples at room temperature ([1]; in the presence of tadalafil)	stability in plasma samples, freeze/thaw cycles ([1]; in the presence of tadalafil)	t 1/2 (Bioequivalence part; [4])	t 1/2 (Bioequivalence part; [5])	AUC(0-t) (Bioequivalence part; [6])	AUC(0-t) (Bioequivalence part; [7])	AUC(0-inf) (Bioequivalence part; [6])	AUC(0-inf) (Bioequivalence part; [7])	Geometric means ratio, AUC0–last (Food effect part; Group 2, FDC fed vs. fasted)	Geometric means ratio, AUC0–∞ (Food effect part; Group 2, FDC fed vs. fasted)	Geometric means ratio, C max (Food effect part; Group 2, FDC fed vs. fasted)	t 1/2 (Food effect part; [8])	t 1/2 (Food effect part; fed (Treatment C), mean (SD))	CVw (intrasubject coefficient of variation), AUC0–last (Food effect part)	CVw (intrasubject coefficient of variation), AUC0–∞ (Food effect part)	CVw (intrasubject coefficient of variation), C max (Food effect part)	AUC(0-t) (Food effect part; [9])	AUC(0-inf) (Food effect part; [10])	AUC(0-inf) (Food effect part; [9])	biopharmaceutical classification system (BCS) class [2]	also measured
NS(=O)(=O)Nc1ncnc(OCCOc2ncc(Br)cn2)c1-c1ccc(Br)cc1 [Aprocitentan]	at least 26 h	5 freeze/thaw cycles	50.7 (9.99) h	49.4 (6.92) h	20900 ng·h/mL	20800 ng·h/mL	22600 ng·h/mL	22500 ng·h/mL	104.50%	103.98%	107.25%	49.7 (7.63) h	49.4 (6.02) h	7.2%	7.0%	7.4%	18900 ng·h/mL	19500 ng·h/mL	20300 ng·h/mL	–	C max (Food effect part; Group 2, FDC 10/40 mg, fasted (Treatment D), mean (SD)): 165 (29.3) ng/ml; 90% CI of GMRs for all 3 PK parameters versus equivalence limits (Food effect part; Group 2, FDC fed vs. fasted): within the equivalence limits
CCCNS(=O)(=O)Nc1ncnc(OCCOc2ncc(Br)cn2)c1-c1ccc(Br)cc1 [Macitentan]	at least 26 h	5 freeze/thaw cycles	13.9 (2.87) h	–	5850 ng·h/mL	5800 ng·h/mL	5930 ng·h/mL	5900 ng·h/mL	102.32%	102.13%	116.10%	–	14.1 (2.50) h	6.6%	6.4%	12.4%	6430 ng·h/mL	6340 ng·h/mL	6540 ng·h/mL	2	Geometric means ratio, AUC0–last (Bioequivalence part): 100.96%; Geometric means ratio, AUC0–∞ (Bioequivalence part): 100.66%; Geometric means ratio, C max (Bioequivalence part): 101.49%; CVw (intrasubject coefficient of variation), AUC0–last (Bioequivalence part): 9.6%; CVw (intrasubject coefficient of variation), AUC0–∞ (Bioequivalence part): 9.5%; CVw (intrasubject coefficient of variation), C max (Bioequivalence part): 11.2%; Tmax (Bioequivalence part; Group 1, free combination, fasted (Treatment B), median (range)): 10.0 (3.55–12.0) h; Tmax (Bioequivalence part; both, human, plasma, oral): 10 h; half-life (Bioequivalence part; both, human, plasma, oral): 14.6 h; 90% CI for the GMR of C max versus equivalence limits (80.00% to 125.00%) (Food effect part; Group 2, FDC fed vs. fasted): outside the equivalence limits; C max geometric means ratio, test higher compared to reference (Food effect part; Group 2, FDC fed vs. fasted): 16.10%; mean C max higher under fed (test) compared with fasted (reference) conditions (Food effect part): approximately 15.9%; Tmax (Food effect part; both, human, plasma, oral): 10 h; half-life (Food effect part; both, human, plasma, oral): 15.5 h; AUC(0-t) (Food effect part; [10]): 6220 ng·h/mL
CN1CC(=O)N2[C@H](c3ccc4c(c3)OCO4)c3[nH]c4ccccc4c3C[C@@H]2C1=O [Tadalafil]	–	–	22.8 (7.76) h	22.7 (7.26) h	20600 ng·h/mL	20800 ng·h/mL	20700 ng·h/mL	20900 ng·h/mL	111.07%	111.04%	144.97%	23.4 (6.64) h	–	9.9%	9.9%	17.7%	22300 ng·h/mL	19900 ng·h/mL	22500 ng·h/mL	2	geometric mean of tadalafil C max under fed conditions ([3]; tadalafil alone, fed): 586 ng/mL; C max ([3]; tadalafil in a fasted state, another study): 614 ng/mL; stability in plasma samples at room temperature [1, 11]: at least 24 h; stability in plasma samples at −20 and −70℃ [1, 11]: 127 days; stability in plasma samples, freeze/thaw cycles [1, 11]: 5 freeze/thaw cycles; Geometric means ratio, AUC0–last (Bioequivalence part): 98.87%; Geometric means ratio, AUC0–∞ (Bioequivalence part): 98.82%; Geometric means ratio, C max (Bioequivalence part): 88.30%; CVw (intrasubject coefficient of variation), AUC0–last (Bioequivalence part): 11.3%; CVw (intrasubject coefficient of variation), AUC0–∞ (Bioequivalence part): 11.3%; CVw (intrasubject coefficient of variation), C max (Bioequivalence part): 16.1%; Tmax (Bioequivalence part; both, human, plasma, oral): 2.5 h; intersubject variability in C max (Food effect part; FDC under fasting conditions): 34.0%; C max geometric means ratio, test higher compared to reference (Food effect part; Group 2, FDC fed vs. fasted): 45% and 44.97%; mean C max higher under fed (test) compared with fasted (reference) conditions (Food effect part): approximately 42.5%; Tmax (Food effect part; both, human, plasma, oral): 2.5 h; half-life (Food effect part; both, human, plasma, oral): 24.5 h; AUC(0-t) (Food effect part; [10]): 19700 ng·h/mL; Cmax (Food effect part; both, human, plasma, oral, geometric mean of tadalafil C max under fed conditions, FDC formulation, fed): 666 ng/mL; ratio of geometric mean tadalafil C max, FDC formulation vs. tadalafil (Food effect part; fed conditions, 666 ng/ml vs. 586 ng/ml (ref 21)): 1.14
